Apaf1 inhib = inhibitors of human Apaf-1 apoptosome; reconstituted apoptosome caspase-3 activity, DEVD-Rh110 fluorescence; inhibition, % at 20 µM; O14727; 330,000 compounds, 0.71% hits; active means inhibition of at least 40% at 20 µM;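 further: plate controls were DMSO wells for no effect and DEVD-CHO caspase inhibitor wells for full effect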
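System: Apoptosome proteins | Medium: Hepes pH 7.5 with detergent and BSA | Also added: Cytochrome c trigger plus (Z-DEVD)2-Rh110 caspase-3 substrate | Incubation: 30 min compound preincubation, 50 min activation, room temperature | Detection: Rhodamine 110 fluorescence at Ex 480/Em 540 nm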
TDP2 absorb = blocks human TDP2 phosphodiesterase activity | O95551 | recombinant TDP2, T5PNP hydrolysis, p-nitrophenol absorbance 415 nm | inhibition, % at 12.8 µM | 370,000 compounds, 0.34% hits;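 active means inhibition above the mean of all tested compounds plus 3 SD, set per campaign, cut at about 25% in these data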;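 further: 0% = DMSO with enzyme and 100% = buffer with substrate but no TDP2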
Target sequence (O95551 whole entry, looked up): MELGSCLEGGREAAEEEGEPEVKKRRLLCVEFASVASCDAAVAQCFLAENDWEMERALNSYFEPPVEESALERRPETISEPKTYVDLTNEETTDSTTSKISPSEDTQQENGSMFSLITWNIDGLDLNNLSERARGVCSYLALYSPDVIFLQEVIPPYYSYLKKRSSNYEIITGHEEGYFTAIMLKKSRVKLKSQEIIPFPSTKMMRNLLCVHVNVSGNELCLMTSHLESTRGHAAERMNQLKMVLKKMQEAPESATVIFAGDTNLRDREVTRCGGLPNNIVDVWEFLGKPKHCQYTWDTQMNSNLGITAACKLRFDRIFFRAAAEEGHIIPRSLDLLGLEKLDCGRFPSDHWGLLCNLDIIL
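Material: recombinant human TDP2; quantity: TDP2 enzyme at 120 nM final; medium: Tris-HCl pH 7.5 with MgCl2; compound: single concentration, 12.8 µM nominal, with 1% DMSO; incubation: 2 h enzyme incubation at 37 °C; signal: epi absorbance; measure: percent inhibition; benchmarks: high control without enzyme, low control DMSO plus TDP2; repeats: singlicate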
PAD4 FP inh = inhibitors of human PAD4. Q9UM07. recombinant PAD4, RCA probe fluorescence polarization. inhibition, % at 6.36 µM. 330,000 compounds, 0.41% hits. AID 485272;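 active means percent inhibition above a cutoff equal to the mean of all tested compounds plus 3 SD, cut at about 15% in these data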;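 further: 0% = PAD4 with RCA probe and DMSO and 100% = probe without PAD4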
GSTO1 counter = GSTO1 inhibition, counter-screen for RBBP9 inhibitors. P78417. recombinant GSTO1, activity-based probe fluorescence polarization. inhibition, % at 5.96 µM. 300,000 compounds, 1.1% hits;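 active means inhibition above the campaign mean inhibition plus 3 SD, cut at about 35% in these data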;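 further: 0% = GSTO1-1 with DMSO and 100% = wells lacking GSTO1-1 enzyme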
Target sequence (P78417 whole entry, looked up): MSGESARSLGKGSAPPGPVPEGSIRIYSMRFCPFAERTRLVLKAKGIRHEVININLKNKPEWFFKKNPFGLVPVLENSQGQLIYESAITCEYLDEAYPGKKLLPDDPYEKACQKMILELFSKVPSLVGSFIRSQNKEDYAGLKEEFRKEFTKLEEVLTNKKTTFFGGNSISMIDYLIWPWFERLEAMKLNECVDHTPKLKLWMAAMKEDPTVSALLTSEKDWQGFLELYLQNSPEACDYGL
SIAE primary = inhibitors of human sialic acid acetylesterase SIAE. inhibition, % at 9.66 µM. SIAE FP-Rh probe binding, fluorescence polarization. Q9HAT2. 370,000 compounds, 0.69% hits;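 active means inhibition above a cutoff: mean of compounds within the control limits plus 3 SD of those, cut at about 17% in these data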;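 further: 0% = plate median of compound wells and 100% = probe without SIAE protein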
TCR CD3 inh = inhibitors of human TCR-CD3 interaction; TAMRA-labeled TCR probe fluorescence, biochemical; inhibition, % at 9.4 µM; 360,000 compounds, 0.37% hits; in the data active means inhibition above about 19%;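 further: recombinant mutant TCR 2C K166C tagged with TAMRA read by polarization; 0% = receptor in buffer alone and 100% = receptor with positive control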
Apaf-1 inh conf = confirmation of Apaf-1 inhibitors; shares compounds with Apaf1 inhib; reconstituted apoptosome, caspase-3 DEVD-Rh110 fluorescence; inhibition, % at 20 µM; 1,800 compounds, 25% hits;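 active means mean inhibition of at least 40% at 20 µM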;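 further: plate controls were DMSO wells for no effect and DEVD-CHO caspase inhibitor control wells for full effect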
Rh110 quench = interferes with Rh110 fluorescence, flagging false Apaf-1 inhibitors; 1,800 tested, under 10 active; shares compounds with Apaf1 inhib; activation (fluorescence interference), % at 20 µM; AID 504615; Rh110 fluorescence interference, quenched caspase reaction;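 active means signal rise of 40% or more at 20 µM, treated as a fluorescence artifact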
Fluor interf inh = shows fluorescence interference in the Apaf-1 inhibitor assay format. IC50, µM. shares compounds with Apaf1 inhib. AID 588538. fluorescence interference counterscreen, Apaf-1 assay format. 460 tested, under 10 active; call rule not given here
Starred values were filed as active, the others as inactive; / = not tested or not shown. In the library only some 2.4% were active in any assay of this set; here they are far more common.

SMILES	Apaf1 inhib	TDP2 absorb	PAD4 FP inh	GSTO1 counter	SIAE primary	TCR CD3 inh	Apaf-1 inh conf	Rh110 quench	others
COc1cccc(-n2nnc3c(=O)n(CC(=O)N4CCC(C)CC4)cnc32)c1	-17	-1	5	-9	4	3	/	/
CCOC(=O)Cn1c(=O)oc2cc(S(=O)(=O)NC(C)(C)CC)ccc21	5	-20	4	2	-5	2	/	/
CCN(CC)CCn1c(SCC(=O)Nc2ccc3c(c2)CCC3)nc2ccccc2c1=O	51*	-9	1	/	3	-5	7	8
O=C(O)c1ccccc1NCc1ccco1	1	16	4	1	5	-5	/	/
Cc1c(C(=O)Nc2ccc(S(=O)(=O)N(C)C3CCN(C)CC3)cc2)oc2ccccc12	53*	-6	-3	/	-9	3	21	2
CN(Cc1ccccc1)C(=O)CNC(=O)C12CC3CC(CC(C3)C1)C2	-3	-19	-4	/	-2	1	/	/
O=C(/C=C/c1ccc(-c2ccccc2[N+](=O)[O-])o1)c1ccco1	43*	-1	-7	29	-11	7	19	-2
Nc1nc2c(ncn2[C@@H]2O[C@H](C(=O)NCC(F)(F)F)[C@@H](O)[C@H]2O)c(=O)[nH]1	/	-7	/	/	4	-5	/	/
COc1ccccc1C1Nc2cccc3cccc(c23)N1	51*	13	-9	50*	4	8	31	7
O=C(NCCCN1CCCC1)c1ccc2c(c1)N(Cc1ccccc1F)C(=O)c1ccccc1S2=O (stereo not drawn)	26	-3	-3	12	-13	2	/	/
CCC(CO)Oc1cc(NCc2cccnc2)c2ncn(C(C)C)c2c1 (stereo not drawn)	63*	21	-2	/	8	2	25	-1
CCC(CO)Oc1cc(NCc2cc(C)cc(C)c2)c2ncn(C(C)C)c2c1 (stereo not drawn)	36	-12	-7	/	2	-3	/	/
CCn1c2ccccc2c2cc(NC(=O)COC(=O)c3cccc(OC)c3)ccc21	/	-8	/	/	2	/	/	/
COc1ccccc1C(=O)NC(CCSC)C(=O)N1CCC(Cc2ccccc2)CC1 (stereo not drawn)	44*	6	-1	-3	-3	2	29	0
COc1ccc(NC2=C(NC(C)=O)C(=O)c3ccccc3C2=O)cc1	14	11	-4	17	1	3	/	/
Cc1cccc(S(=O)(=O)C(C#N)c2nc3ccccc3nc2N2CCCC2)c1 (stereo not drawn)	55*	-5	-9	4	-12	-2	20	5
CCCCn1nnnc1SCC(=O)Nc1ccc(N(C)C)cc1	8	8	4	-6	4	-4	/	/
Cc1ccc(S(=O)(=O)N2CCN(c3nc(CN4CCCC4)nc4sc(C)c(C)c34)CC2)cc1	48*	-15	0	/	-14	4	29	15
CCOC(=O)C1CCN(S(=O)(=O)c2ccc3c4c2CC(=O)N4CC(C)S3)CC1 (stereo not drawn)	44*	3	-7	-3	-18	2	39	18
CC(=O)c1sc(N)c(C(=O)OC(C)C)c1C	2	-8	2	6	4	2	/	/
C#CCOCCOCCOCCNc1nc(N2CCOCC2)nc(N2CCN(C(=O)CCCCCCCCCCNC(=O)[C@H]([C@@H](C)CC)n3cc(CCCCN=C(N)N)nn3)CC2)n1	60*	-7	3	-2	-2	1	29	1
NC(=O)c1ccc(NC(=O)CSc2nnc(-c3ccncc3)n2Cc2ccco2)cc1	-5	3	4	-3	1	6	/	/
Cc1ccc(Nc2nc(N3CCOCC3)nc(N3CCOCC3)n2)cc1	1	0	-7	-5	7	4	/	/
O=c1c(Cl)c(Cl)cnn1Cc1ccc(F)cc1	-11	10	0	9	2	3	/	/
CC1=C(CC(=O)c2ccccc2)C(=O)c2ccccc2C1=O	45*	6	4	51*	-15	2	40*	8	Fluor interf inh=>100
SMILES	Apaf1 inhib	TDP2 absorb	PAD4 FP inh	GSTO1 counter	SIAE primary	TCR CD3 inh	Apaf-1 inh conf	Rh110 quench	others
CCN(CC)C(=O)[C@H]1CC(CC(=O)NC/C=C(\C)CCC=C(C)C)C(=O)N2CCc3c([nH]c4ccc(OC)cc34)[C@]12C (stereo partly drawn)	42*	-4	-1	/	11	-4	24	10
C=CCC[C@@H](Cc1ccc(F)cc1)C(=O)OC[C@@H]1CCCN1C(=O)[C@@H](CC=C)CC(=O)N(CCO)Cc1ccccc1	48*	-10	-1	/	0	0	24	17
Cc1cc(=O)oc(C)c1C(=O)NCCCN1C(C)CCCC1C (stereo not drawn)	8	2	0	10	3	3	/	/
CCC(CO)Oc1cc(NCc2cccc(Cl)c2)c2ncn(C(C)C)c2c1 (stereo not drawn)	73*	/	-11	/	/	/	37	9
CCCc1cc(=O)oc2c3c(c4c(c12)OC(C)(C)C=C4)OC(C)C(C)C3O (stereo not drawn)	53*	-5	1	0	-7	5	47*	12	Fluor interf inh=>100
CN(Cc1ccc(Cl)c(Cl)c1)C(=O)c1cccc(S(=O)(=O)N2CCN(Cc3ccccc3)CC2)c1	72*	-11	-4	/	-8	-10	49*	6	Fluor interf inh=>100
Cc1ccc2occ(/C=N/NC(=O)c3ccc(O)cc3)c(=O)c2c1	22	-4	/	/	-2	-11	/	/
CCCCNc1c(-c2ccc(OC)c(Sc3ccc(OC)cc3)c2)nc2cnccn12	43*	2	-1	/	9	4	22	7
CCCCCCCCCCCCCCCC[n+]1ccc(/C=N/O)cc1	80*	-12	6	3	68*	3	58*	17	Fluor interf inh=>100
O=C(COC(=O)Cc1ccc(F)cc1)NC1CCCCC1	-2	2	-2	/	5	3	/	/
CN1CCN(c2ccc(NC(=O)c3ccc(-c4ccc(Cl)cc4)o3)cc2)CC1	65*	-19	1	10	3	9	34	20
COc1ccc(C(=S)N2CCN(c3ccccc3Cl)CC2)cc1OC	17	12	-4	0	-3	1	/	/
CCCCCC(=O)OC(CN1CCCCCC1)CN1CCCC1=O (stereo not drawn)	-6	13	6	6	3	2	/	/
COc1ccc(C)cc1NC(=O)C1CCCN1S(=O)(=O)c1ccc2c(c1)CCC(=O)N2 (stereo not drawn)	16	6	2	3	6	1	/	/

Source: PubChem
